Experiment: Toxicity liver stage against HepG2, at 10uM
Format: cell-based
Design: test concentration 10 uM, cell line HepG2-A16-CD81EGFP
Conditions: human, HepG2-A16-CD81EGFP cells; read-out: INHIBITION
Summary of the method: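 Uninfected HepG2-A16-CD81EGFP cells, 3 × 10^3 per well, 1536-well, plated on prespotted compound at 10 μM final, parasite-free screening media added to match infected plates; puromycin 10 μM positive, DMSO 0.5% negative; run in parallel with 48 h PbLuc assay at 37 °C, 5% CO2; viability by CellTiter-Glo luminescence, normalized to controls.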
In the case of c1cc(CN2CCOC[C@H]2c2nc(-c3ccncc3)c[nH]2)ccn1, the cytotoxicity at 10 µM is reported as -2.65%. CC(C)n1cc(C(=O)NCCCn2ccnc2)c2n[nH]c(=O)c-2c1 showed a cytotoxicity at 10 µM of -4.17%. Work on COCC1c2nnn(CC3CC3)c2CCN1C(=O)N1CCCC1 (stereo not given) yielded a cytotoxicity at 10 µM of -131%. Compound CCOCC(=O)N1Cc2nccn2CC(CN(C)C)C1 (stereo not given) has a cytotoxicity at 10 µM of -124%. In the case of CNc1oc(-c2ccc(OC)c(S(=O)(=O)N3CCCC3)c2)nc1C#N, the cytotoxicity at 10 µM is reported as 3.33%. With CCCn1nc(C)c2c(C(F)F)cc(=O)n(CC(=O)O)c21 the cytotoxicity at 10 µM was 1.76%. Cc1nc(NC2CC(C)(C)NC(C)(C)C2)c2c(n1)c(C)nn2C showed a cytotoxicity at 10 µM of -11.5%. CCC(=O)N1CCc2c(O)nc(C3CCCCN3C(=O)C3CC3)nc2C1 (stereo not given) showed a cytotoxicity at 10 µM of 3.3%. In the case of CCn1cc(S(=O)(=O)N2CCCCCC2c2cc(C)no2)cn1 (stereo not given), the cytotoxicity at 10 µM is reported as 8.24%. For CNc1nccc(C2CCCCN2Cc2cnn3cccnc23)n1 (stereo not given), the cytotoxicity at 10 µM was 0.247%. Cc1nccc(N2CCCC(C)(c3[nH]ncc3C(N)=O)C2)n1 (stereo not given) gave a cytotoxicity at 10 µM of 1.86%. For Cc1cccc(C2CCCN2S(=O)(=O)N(C)C)n1 (stereo not given), the cytotoxicity at 10 µM was -5.5%. With CC(=O)NC[C@]1(O)CCN(C(=O)c2ccc(C)c(F)c2)C[C@H]1O the cytotoxicity at 10 µM was -2.78%. Work on COc1ccnc(N(C)Cc2c(C)noc2C)n1 yielded a cytotoxicity at 10 µM of -3.84%. Work on CN(CC(=O)NCCc1cc2ccccc2o1)S(C)(=O)=O yielded a cytotoxicity at 10 µM of 6.56%. For CCOC(=O)C1(NC(=O)CCNc2cc(C)ccc2OC)CCCCC1, the cytotoxicity at 10 µM was 6.47%. Compound Cn1c(CCCNC(=O)Nc2cn[nH]c2)nc2ccccc21 has a cytotoxicity at 10 µM of 21.9%. In the case of N#Cc1cccnc1N1CCC(OCCc2ccccc2)CC1, the cytotoxicity at 10 µM is reported as -11%. Work on CC(NC(=O)Nc1ccc(S(C)(=O)=O)cc1)c1ccc2c(c1)CC(=O)N2 (stereo not given) yielded a cytotoxicity at 10 µM of 0.0793%. For CC(C)(C)NC(=O)CN1CCCN(Cc2ccc(C#N)cc2)CC1, the cytotoxicity at 10 µM was -4.78%. CC(C)C(C(=O)N1CCN(Cc2cscn2)CC1)n1cncn1 (stereo not given) showed a cytotoxicity at 10 µM of 7.89%. O=C(c1ncoc1C1CCCO1)N1CCC2(CCCCC2)CC1 (stereo not given) gave a cytotoxicity at 10 µM of -7%. For CNC(=O)c1ccc(=O)n(Cc2csc(C(C)(C)C)n2)c1, the cytotoxicity at 10 µM was 6.8%. For O=C(c1nc(=O)[nH][nH]1)N1CCC2(CCCCC2)C1, the cytotoxicity at 10 µM was 11.4%. For CCCC(C)(C)NC(=O)c1cnc(CC)s1, the cytotoxicity at 10 µM was 10.2%. With CC/C=C(/C)C(=O)NS(=O)(=O)c1ccc(C#N)cc1C(F)(F)F the cytotoxicity at 10 µM was 11.8%. O=C(NCCN1CCCCC1CO)c1cc(-c2ccccc2)on1 (stereo not given) gave a cytotoxicity at 10 µM of -5.53%. CN(CC1CCOC1)S(=O)(=O)c1cccc(C(=O)N2CCCCCC2)c1 (stereo not given) gave a cytotoxicity at 10 µM of -0.825%. Work on Cc1cc(C(=O)NCc2csc(N(C)C)n2)c2ccc(C)c(C)c2n1 yielded a cytotoxicity at 10 µM of -0.724%. In the case of Cc1cc(C2CCC2)nc(NCC(C)(C)CO)n1, the cytotoxicity at 10 µM is reported as -2.56%. Compound COc1ccccc1OC1CCN(C(=O)c2c[nH]c(=O)[nH]c2=O)CC1 has a cytotoxicity at 10 µM of 8.45%. With Cc1cccnc1CC(C)NC1CCSCC1 (stereo not given) the cytotoxicity at 10 µM was 2.28%. With CCN(Cc1noc(CC(C)C)n1)Cc1cc2ccc(F)cc2[nH]c1=O the cytotoxicity at 10 µM was 3.34%. Work on COCCCn1c(CN2CCCCO2)cnc1S(=O)(=O)C1CCCC1 yielded a cytotoxicity at 10 µM of 4.24%. With COc1ccc(CN(C)c2nccc(-c3cn(C)nc3C)n2)cc1 the cytotoxicity at 10 µM was 13.6%. In the case of Cc1nc(O)cc(CCNC(=O)C2CC(=O)N(CC(C)C)C2)n1 (stereo not given), the cytotoxicity at 10 µM is reported as -8.11%. In the case of c1cncc(-c2noc(CNCC3CCCN3c3cccnn3)n2)c1 (stereo not given), the cytotoxicity at 10 µM is reported as -4.6%. With COCc1ccc(C(=O)N2CCN(CC(C)O)CC2)cc1 (stereo not given) the cytotoxicity at 10 µM was 0.0264%. With Cc1cc(C)n(C2CCCN(C(=O)c3c(C)noc3C)C2)n1 (stereo not given) the cytotoxicity at 10 µM was -6.41%. Compound CCS(=O)(=O)N1CCOC2(CCCN(c3cnccn3)C2)C1 (stereo not given) has a cytotoxicity at 10 µM of 2.66%. For CS(=O)(=O)N1C[C@H](C(=O)Nc2cccnc2)[C@@H]2CCO[C@@H]2C1, the cytotoxicity at 10 µM was -104%. With CN(C)C(=O)C1OC2(CCNCC2)c2ccccc21 (stereo not given) the cytotoxicity at 10 µM was 0.37%. Work on COc1ccc(CN2CCN(C(C)=O)CC3(CC(=O)N(C)C3)C2)cc1 (stereo not given) yielded a cytotoxicity at 10 µM of 9.74%. In the case of Nc1ncc(-c2csc(NC(=O)C[C@H]3COCCN3)n2)cn1, the cytotoxicity at 10 µM is reported as -2.83%. For COc1cccc(C2c3c(n[nH]c3C)N=C3COC(=O)C32)c1OC (stereo not given), the cytotoxicity at 10 µM was -5.34%.

Reference: ChEMBL document CHEMBL4513216, “Probing the Open Global Health Chemical Diversity Library for Multistage-Active Starting Points for Next-Generation Antimalarials” (ACS Infect Dis, 2020)
